ChEMBL document CHEMBL1124794, “Synthesis, chemistry, and antineoplastic activity of alpha-halopyridinium salts: potential pyridone prodrugs of acylated vinylogous carbinolamine tumor inhibitors” (J Med Chem, 1990)
One block for each molecule: values may come before it.

How the values were obtained:
[1] = test system: P388; test: In vivo activity against P388 Lymphocytic Leukemia in CD2F1 mice at the dose of 50 mg/kg, activity expressed as TDS; 6/6; type: functional, Mus musculus
In short: (§1)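 CD2F1 mice were inoculated with ascitic fluid holding ca. 10^6 P388 cells. Drug was given daily from 24 h after inoculation, from solutions or suspensions made fresh each day, some as a saline suspension. TDS is survivors/initial animals on day 5. BWD is body weight on day 5 minus day 1. %T/C compares median survival of treated and control mice.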

[2] = test system: P388; test: In vivo activity against P388 Lymphocytic Leukemia in CD2F1 mice at the dose of 25 mg/kg, activity expressed as TDS; 6/6; type: functional, Mus musculus; in short: as §1
[3] = test system: P388; test: In vivo activity against P388 Lymphocytic Leukemia in CD2F1 mice at the dose of 100 mg/kg, activity expressed as % T/C; type: functional, Mus musculus; in short: as §1
[4] = test system: P388; test: In vivo activity against P388 Lymphocytic Leukemia in CD2F1 mice at the dose of 200 mg/kg, activity expressed as TDS; 0/6; type: functional, Mus musculus; in short: as §1
[5] = test system: P388; test: In vivo activity against P388 Lymphocytic Leukemia in CD2F1 mice at the dose of 100 mg/kg, activity expressed as TDS; type: functional, Mus musculus; in short: as §1
[6] = test system: P388; test: In vivo activity against P388 Lymphocytic Leukemia in CD2F1 mice at the dose of 25 mg/kg, activity expressed as % T/C; type: functional, Mus musculus; in short: as §1
[7] = test system: P388; test: In vivo activity against P388 Lymphocytic Leukemia in CD2F1 mice at the dose of 25 mg/kg, activity expressed as KE; type: functional, Mus musculus
[8] = test system: P388; test: In vivo activity against P388 Lymphocytic Leukemia in CD2F1 mice at the dose of 100 mg/kg, activity expressed as body weight difference; type: functional, Mus musculus; in short: as §1
[9] = test system: P388; test: In vivo activity against P388 Lymphocytic Leukemia in CD2F1 mice at the dose of 12.5 mg/kg, activity expressed as KE; type: functional, Mus musculus
[10] = test system: P388; test: In vivo activity against P388 Lymphocytic Leukemia in CD2F1 mice at the dose of 12.5 mg/kg, activity expressed as body weight difference; type: functional, Mus musculus; in short: as §1
[11] = test system: P388; test: In vivo activity against P388 Lymphocytic Leukemia in CD2F1 mice at the dose of 50 mg/kg, activity expressed as % T/C; type: functional, Mus musculus; in short: as §1
[12] = test system: P388; test: In vivo activity against P388 Lymphocytic Leukemia in CD2F1 mice at the dose of 12.5 mg/kg, activity expressed as TDS; 6/6; type: functional, Mus musculus; in short: as §1
[13] = test system: P388; test: In vivo activity against P388 Lymphocytic Leukemia in CD2F1 mice at the dose of 100 mg/kg, activity expressed as KE; type: functional, Mus musculus
[14] = test system: P388; test: In vivo activity against P388 Lymphocytic Leukemia in CD2F1 mice at the dose of 12.5 mg/kg, activity expressed as % T/C; type: functional, Mus musculus; in short: as §1
[15] = test system: P388; test: In vivo activity against P388 Lymphocytic Leukemia in CD2F1 mice at the dose of 50 mg/kg, activity expressed as KE; type: functional, Mus musculus
[16] = test system: P388; test: In vivo activity against P388 Lymphocytic Leukemia in CD2F1 mice at the dose of 50 mg/kg, activity expressed as body weight difference; type: functional, Mus musculus; in short: as §1
[17] = test system: P388; test: In vivo activity against P388 Lymphocytic Leukemia in CD2F1 mice at the dose of 25 mg/kg, activity expressed as body weight difference; type: functional, Mus musculus; in short: as §1
[18] = Hydrolysis were done at 25 degree C in 0.05 M phosphate buffer (pH 7.4); type: ADME
In short: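 Model pyridinium salts were hydrolysed to pyridones at 25 °C in 0.05 M phosphate buffer, pH 7.4. Decay of the pyridinium UV absorption maximum was monitored over time, giving pseudo-first-order k_obs and half-life.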

[19] = Half life of the compound; type: ADME
[20] = test system: P388; test: In vivo body weight difference was determined in P388 Lymphocytic Leukemia in CD2F1 mice at the dose of 25 mg/kg; type: functional, Mus musculus
[21] = test system: P388; test: In vivo activity against P388 Lymphocytic Leukemia in CD2F1 mice at the dose of 25 mg/kg, activity expressed as TDS; 4/4; type: functional, Mus musculus; in short: as §1
[22] = test system: P388; test: In vivo activity against P388 Lymphocytic Leukemia in CD2F1 mice at the dose of 200 mg/kg, activity expressed as % T/C; type: functional, Mus musculus; in short: as §1
[23] = test system: P388; test: In vivo body weight difference was determined in P388 Lymphocytic Leukemia in CD2F1 mice at the dose of 200 mg/kg; type: functional, Mus musculus
[24] = test system: P388; test: In vivo body weight difference was determined in P388 Lymphocytic Leukemia in CD2F1 mice at the dose of 100 mg/kg; type: functional, Mus musculus
[25] = test system: P388; test: In vivo activity against P388 Lymphocytic Leukemia in CD2F1 mice at the dose of 200 mg/kg, activity expressed as TDS; 4/4; type: functional, Mus musculus; in short: as §1
[26] = test system: P388; test: In vivo activity against P388 Lymphocytic Leukemia in CD2F1 mice at the dose of 50 mg/kg, activity expressed as TDS; 4/4; type: functional, Mus musculus; in short: as §1
[27] = test system: P388; test: In vivo body weight difference was determined in P388 Lymphocytic Leukemia in CD2F1 mice at the dose of 50 mg/kg; type: functional, Mus musculus
[28] = test system: P388; test: In vivo activity against P388 Lymphocytic Leukemia in CD2F1 mice at the dose of 100 mg/kg, activity expressed as TDS; 4/4; type: functional, Mus musculus; in short: as §1

SMILES: CC(C)NC(=O)OCc1c(COC(=O)NC(C)C)c(-c2cc[n+](C)c(Cl)c2)n2c1CCC2.[I-]
TDS [1]: 6
TDS [2]: 6
T/C [3]: 121%
TDS [4]: 0
TDS [5]: 6
T/C [6]: 103%
KE [7]: -1.56
BWD [8]: -0.8 g
KE [9]: -1.56
BWD [10]: -0.1 g
T/C [11]: 112%
TDS [12]: 6
KE [13]: -1.07
T/C [14]: 103%
KE [15]: -1.44
BWD [16]: -0.5 g
BWD [17]: 0.4 g

K obs [18]: 0.0605 min⁻¹
half-life [19]: 0.19 h
SMILES: Cc1ccc(F)[n+](C)c1.O=S(=O)([O-])C(F)(F)F

K obs [18]: 0.041 min⁻¹
half-life [19]: 17 h
SMILES: Cc1cc(Br)c(Cl)[n+](C)c1.O=S(=O)([O-])C(F)(F)F

K obs [18]: 0.0002 min⁻¹
half-life [19]: 57.7 h
SMILES: CCOC(=O)c1cc[n+](C)c(Br)c1.O=S(=O)([O-])C(F)(F)F

SMILES: CC(C)NC(=O)OCc1c(COC(=O)NC(C)C)c(-c2cc(Br)c(Cl)[n+](C)c2)n2c1CCC2.[I-]
BWD [20]: -0.6 g
TDS [21]: 4
T/C [22]: 105%
T/C [3]: 122%
T/C [6]: 124%
BWD [23]: -0.7 g
BWD [24]: -1 g
TDS [25]: 4
T/C [11]: 118%
TDS [26]: 4
BWD [27]: -0.4 g
TDS [28]: 4

K obs [18]: 0.055 min⁻¹
half-life [19]: 6 h
SMILES: CCOC(=O)c1cc[n+](C)c(Cl)c1.O=S(=O)([O-])C(F)(F)F
